From PubChem BioAssay
Mdm2 ligase inh: blocks human Mdm2 ubiquitin ligase activity; signal enhancement, % at 5 µM; cell-based MDM2 ubiquitination luciferase reporter, 2 h; 0 = plate control, 100 = twice control, blank-subtracted; 0.11% of 210,000 active;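 active = signal enhancement of 30% or more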;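 also: luminescence tracks abundance of the self-degrading MDM2-luciferase fusion protein; higher signal means inhibition of MDM2 E3 ligase activity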
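Assay system: stable mammalian line carrying autodegrading MDM2–luciferase fusion reporter; Input: 2000 cells in each well; Compound dosing: single-point 5 µM; Schedule: 2 h compound exposure at 37 °C; Signal: SteadyLite luciferase luminescence after 15 min room-temperature reagent incubation; Evaluation: % luminescence enhancement versus blank-corrected plate control mean; Benchmarks: plate controls and plate blanks.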
Hsp70 activator: switches on Hsp70 transcription; activation, % at 10 µM; HeLa Hsp70 promoter luciferase reporter, luminescence; scaled: vehicle 0, proteasome-inhibitor control 100%; 0.04% of 200,000 active; AID 1203;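 active = activation above the mean across all tested compounds plus 3 SD, cutoff set per campaign, cut at about 5.5% in these data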
Pf gamet viab: kills late stage P. falciparum gametocytes. P. falciparum stage V gametocytes, ATP luminescence, 24 h. inhibition, % at 10.9 µM. 0.065% of 150,000 active;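 active = inhibition above the mean plus 3 SD of compounds within the control limits, set per campaign, cut at about 38% in these data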
Wee1 degr inh: inhibitors of human Wee1 degradation; reporter increase, % at 5 µM; 1.2% of 220,000 active; AID 1321; HeLa Luc-Wee1K328M stability, luciferase luminescence; 100% = proteasome inhibitor MG132 effect;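 active = activation above the mean of all tested compounds plus 3 SD, set per screening run, cut at about 8.8% in these data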;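 also: cells exposed to compound for 20 h before luminescence read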
Target sequence (P30291 whole entry K328M): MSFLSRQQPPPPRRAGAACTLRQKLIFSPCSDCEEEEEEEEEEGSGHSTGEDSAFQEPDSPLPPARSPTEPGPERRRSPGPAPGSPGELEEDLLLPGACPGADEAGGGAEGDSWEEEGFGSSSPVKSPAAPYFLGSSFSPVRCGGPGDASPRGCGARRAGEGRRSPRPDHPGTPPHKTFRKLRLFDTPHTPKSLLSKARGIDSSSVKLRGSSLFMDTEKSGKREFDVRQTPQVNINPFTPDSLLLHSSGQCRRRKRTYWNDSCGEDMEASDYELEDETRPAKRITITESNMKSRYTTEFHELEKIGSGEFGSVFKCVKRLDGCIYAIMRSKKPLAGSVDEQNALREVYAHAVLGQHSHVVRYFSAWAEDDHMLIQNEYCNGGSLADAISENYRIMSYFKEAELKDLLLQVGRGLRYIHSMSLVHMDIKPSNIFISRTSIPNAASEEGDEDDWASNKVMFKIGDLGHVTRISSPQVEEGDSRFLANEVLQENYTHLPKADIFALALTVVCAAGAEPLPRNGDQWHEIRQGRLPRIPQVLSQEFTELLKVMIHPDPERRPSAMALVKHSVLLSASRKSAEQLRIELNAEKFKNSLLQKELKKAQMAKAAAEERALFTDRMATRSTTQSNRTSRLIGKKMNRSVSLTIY
Hsp70 act dose: activates Hsp70 transcription in dose response; shares compounds with Hsp70 activator; HeLa hsp70.1pr-luc reporter, luciferase luminescence; calls only at 99 µM; 10% of 70 active;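 active = over 50% activation at some tested dose; inactive = under 50% activation at every tested dose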
Wee1 stab conf: confirmation of human Wee1 degradation inhibitors. activation, % at 5 µM. shares compounds with Wee1 degr inh. HeLa Luc-Wee1K328M degradation, luminescence; vehicle 0%, proteasome-blocked wells 100%. 4% of 1,100 active; in the data active = activation above about 8.9%
Hits are given with their value; 0 = inactive; - = no result shown; + = active, no number. An excerpt weighted towards active compounds, which were near 1.3% of everything screened.

SMILES	Mdm2 ligase inh	Hsp70 activator	Pf gamet viab	Wee1 degr inh	Hsp70 act dose	others
O=C(C1=C[C@@H](c2coc3ccccc3c2=O)C[C@@H](OCc2ccc(CO)cc2)O1)N1CCN(Cc2ccc3c(c2)OCO3)CC1	-	0	-	23	-	Wee1 stab conf=0
O=C(CC(c1ccccc1)c1ccccc1)Nc1ccc(Cl)cn1	0	0	-	0	-
O=C1C=CC(O)(c2cc(=O)c3c(O)cc(O)cc3o2)C=C1	-	25	0	41	+	Wee1 stab conf=69
O=C(N/N=C/c1ccccn1)c1ccc(N/N=C/c2ccccn2)cc1	0	0	0	0	-
CC(=O)Nc1nnc(-c2ccc(Cl)s2)o1	0	0	-	0	-
O=C(Nc1ccc(N2CCCC2)c(Cl)c1)c1ccc([N+](=O)[O-])o1	0	20	0	0	0
CCOC(=O)C1(C/C(C)=N/NC(N)=O)CC(C)OC1=O (centres undefined)	0	5.7	0	0	0
OCCOc1ccc(CN2CCN(CCCc3ccccc3)C(CCO)C2)cc1 (centres undefined)	-	-	0	-	-
CC(=O)Nc1sc2c(c1-c1nc3ccccc3s1)CCN(C(C)C)C2	0	7.5	-	0	0
CCN1C/C(=C/c2ccc(OC)c(O)c2)C(=O)/C(=C/c2ccc(OC)c(O)c2)C1	50	644	0	0	+
CS(=O)(=O)N1CCN(c2ccc(NC(=O)c3ccc([N+](=O)[O-])o3)cc2)CC1	0	8.1	0	0	0
CCOc1ccc(-n2c(SCc3ccc([N+](=O)[O-])cc3)nnc2-c2ccc(OC)cc2)cc1	0	0	-	0	-
COC(=O)C1CC(=O)c2sccc2C1 (centres undefined)	0	0	-	0	-
Cc1ccc2nc(NC(=O)Cc3cccs3)sc2c1	0	0	-	0	-
Cc1ccc(CNC(=O)CSc2nc3ccccc3c3nc(C)nn23)cc1	0	0	-	0	-
O=C(c1cn(-c2ccccc2)nc1-c1cccs1)N1CCN(c2ccccc2)CC1	0	0	-	0	-
O=C(COC(=O)CCc1nc2ccccc2c(=O)[nH]1)Nc1ccccc1Cl	-	-	0	0	-
Cc1ccc(-c2nc(NC(=O)c3nn(C)cc3[N+](=O)[O-])sc2C)cc1	0	0	-	0	-
Nc1nc(Nc2ccccc2F)nc(NCCO)c1[N+](=O)[O-]	0	-	0	0	-
C[C@H](CO)N1C[C@H](C)[C@@H](CN(C)S(=O)(=O)c2cn(C)cn2)Oc2ccc(NC(=O)Cc3ccccc3)cc2C1=O	-	-	0	-	-
COC(=O)CCC(=O)NNC(=O)C1CC1(c1ccccc1)c1ccccc1 (centres undefined)	-	-	0	-	-
CC(C)(C)C(C(=O)n1cccc1C#N)c1ccccc1 (centres undefined)	-	-	0	-	-
Cc1ccc([N+](=O)[O-])cc1NC(=O)c1ccoc1C	0	0	-	0	-
Cc1cc(C(=O)Cn2ncc(Cl)c(Cl)c2=O)c(C)n1CC(F)(F)F	0	16	0	0	0
Cc1ccc2nc(-c3ccc4c(c3)NC(=O)CO4)cn2c1	0	-	0	20.3	-	Wee1 stab conf=0
SMILES	Mdm2 ligase inh	Hsp70 activator	Pf gamet viab	Wee1 degr inh	Hsp70 act dose	others
Cc1ccc(C)c(OCC(=O)N/N=C/c2ccsc2)c1	0	0	-	0	-
Cc1cccc(-c2noc(CCCC(=O)N3CCOCC3)n2)c1	0	15	-	0	0
O=c1c(Br)c(Br)cnn1-c1ccccc1	0	7.4	0	0	0
CCOC(=O)Cc1nnc(NC(=O)CSc2nnc3c(n2)[nH]c2ccccc23)s1	0	0	0	0	-
Cc1ccc(-c2nc(NC(=O)c3nn(C)cc3[N+](=O)[O-])sc2C)cc1C	0	14	-	0	0
O=C(COc1ccc(C(=O)c2ccc(F)cc2)cc1)NCc1ccc(F)cc1	0	0	0	11	-	Wee1 stab conf=14
COc1cc(OC)c(NC(=O)c2ccc3c(SCC(=O)O)c4c(nc3c2)CCCC4)cc1Cl	0	0	0	0	-
CCn1c(SCC(=O)N/N=C(/C)c2ccncc2)nc2ccccc21	0	-	0	15	-	Wee1 stab conf=0
CC1C/C(=C/c2ccncc2)C(=O)/C(=C/c2ccncc2)C1 (centres undefined)	0	178	0	0	+
CCOC(=O)C1=CC[C@H]2c3c(c4ccccc4n3C)C(=O)C1N2Cc1ccccc1	-	-	0	-	-
CC[n+]1c(/C=C2\Sc3ccccc3N2C)ccc2cccc(C)c21	0	8.9	0	0	0
Brc1ccc(N=Nc2ccc3ccccc3n2)cc1	0	-	0	0	-
CCCC(=O)N1CCN(c2ccc(NC(=O)c3ccc([N+](=O)[O-])o3)cc2)CC1	0	15	0	0	0
Cc1ccc(NC(=O)COc2ccccc2C=O)cc1Cl	0	0	0	15.5	-	Wee1 stab conf=0
O=C(Oc1ccc(F)cc1C(=O)/C=C/c1cccs1)c1cccc([N+](=O)[O-])c1	-	12	-	0	0
COc1ccc(OC)c(CNC(=O)CCCc2cn(C)c3ccccc23)c1	-	0	-	0	-
COc1ccc(NC(=O)/C(Cl)=C(/Cl)S(=O)Cc2ccccc2Cl)cn1 (centres undefined)	0	37	-	0	0
O=C(NCC1COc2ccccc2O1)C1CCCN(S(=O)(=O)c2cnc[nH]2)C1 (centres undefined)	-	5.8	-	0	0
CCCc1cc(=O)[nH]c(SCC(=O)Nc2ncc(S(=O)(=O)c3ccc([N+](=O)[O-])cc3)s2)n1	0	-	0	0	-
CC(=O)OC(C(=O)Nc1ccccc1C)C(OC(C)=O)C(OC(C)=O)C(OC(C)=O)C(=O)Nc1ccccc1C (centres undefined)	-	0	-	0	-
C/C(CC(=O)Nc1ccc2c(c1)OCO2)=N\NC(=O)c1ccccc1N	0	-	0	12.2	-	Wee1 stab conf=0
Cc1c(O)ccc(C(=O)CN2CCN(Cc3ccc4c(c3)OCO4)CC2)c1O	0	79	-	11	0
Cc1ccc(NC(=S)NC(NC(=O)c2ccccc2)C(Cl)(Cl)Cl)c(C)c1 (centres undefined)	0	7.0	0	0	0
CCOc1ccc2c(c1)C(=NNC(=O)c1ccccn1)c1cc(OCC)ccc1-2	-	-	0	-	-
CCNC(=O)NC(=O)COc1ccccc1C#N	0	0	-	0	-
SMILES	Mdm2 ligase inh	Hsp70 activator	Pf gamet viab	Wee1 degr inh	Hsp70 act dose	others
CCCc1c(C(=O)Nc2ccc(F)cc2F)cnn1-c1ccccc1	0	-	0	0	-
CCOc1cc(/C=C/C(=O)O)ccc1OCc1ccccc1	0	0	0	0	-
NNC(=O)CNc1ccccc1Cl	0	0	0	11	-	Wee1 stab conf=0
Cc1ccc(C2CCN(C(=O)Nc3ccc(F)cc3)C2)cc1 (centres undefined)	-	0	0	0	-
CCOC(=O)c1sc2nc(C)nc(Nc3ccccc3)c2c1C	0	5.7	0	0	0
CN(C)/C=C1/NC(=S)NC1=O	0	6.1	0	0	0
O=C(Nc1cccc([N+](=O)[O-])c1)c1ccc(N2CCCC2=O)cc1	0	0	0	0	-
Cc1oc(-c2cc(F)cc(F)c2)nc1CN1CCSCC1	0	0	0	0	-
CC(C)(C)c1ccc(-n2nc(C#N)c(Cl)cc2=O)cc1	0	16	0	0	0
CCOC(=O)c1cc(C#N)c(N2CCN(C(=O)c3cccc(C(F)(F)F)c3)CC2)nc1C(F)(F)F	0	-	0	0	-
Cc1c(Cl)cnc(NC(=O)COC(=O)Cc2coc3ccc4ccccc4c23)c1Cl	-	0	0	0	-
